Screens from PubChem BioAssay.
Compounds with a hit are over-represented: about 2.1% of the library has one in this group of screens.
GSK3 alpha inh: human GSK-3 alpha kinase inhibition | P49840 | ADP-Glo luminescence, 60 min | inhibition, % at 10 µM | actives 0.1% (n = 320,000);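 active means more than half of replicates show inhibition above 20%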;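 further: GST-tagged GSK-3 alpha with peptide substrate and 25 µM ATP; 0% = DMSO neutral wells and 100% = GW8510 positive control wells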
Target sequence (P49840 whole entry, looked up): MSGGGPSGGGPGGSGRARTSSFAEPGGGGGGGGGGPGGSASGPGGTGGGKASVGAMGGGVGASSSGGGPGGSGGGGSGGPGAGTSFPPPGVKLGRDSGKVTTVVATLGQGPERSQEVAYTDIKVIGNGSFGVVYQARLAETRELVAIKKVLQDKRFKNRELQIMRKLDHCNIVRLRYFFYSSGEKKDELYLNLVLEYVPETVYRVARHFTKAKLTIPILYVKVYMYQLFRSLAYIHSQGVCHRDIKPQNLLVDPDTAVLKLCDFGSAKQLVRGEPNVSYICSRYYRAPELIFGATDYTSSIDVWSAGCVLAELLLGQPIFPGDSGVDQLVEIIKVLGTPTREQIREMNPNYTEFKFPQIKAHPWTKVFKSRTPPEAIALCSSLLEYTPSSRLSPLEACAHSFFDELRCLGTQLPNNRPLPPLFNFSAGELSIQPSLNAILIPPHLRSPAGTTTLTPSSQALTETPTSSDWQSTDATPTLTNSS
MEKK2wt PB1 HTS: raises or lowers MEK5 binding to wildtype human MEKK2 PB1 domain; bead flow cytometry, Alexa488-MEK5 binding to MEKK2 WT; actives lie on both sides; actives 1.1% (n = 290,000); Q9Y2U5; binding response (% of control), % at 10 µM; in the data active means binding response below about 67% or above about 130%
STK33 inh: inhibitors of human STK33 kinase; inhibition, % at 10 µM; Q9BYT3; actives 0.073% (n = 320,000); purified STK33, MBP phosphorylation, ADP-Glo luminescence;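 active means inhibition at or above 25%, using the most active replicate where run in duplicate; inactive means inhibition below 25%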
MEKK3 PB1 HTS: MEKK3-MEK5 PB1 interaction, increase or decrease. AID 1529. Q99759. actives 1.4% (n = 290,000). bead-based flow cytometry, Alexa488-MEK5 binding to MEKK3; actives lie on both sides; 0 = blocked by unlabeled MEK5, 100 = vehicle. binding response (% of control), % at 10 µM;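 active means binding response more than 3 SD above or below the average of its plate-row segment, actives on both sides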;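 further: Alexa488 bead fluorescence after subtracting the streptavidin-only scavenger bead signal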
MEKK2 mut-MEK5: signal of MEK5 binding to mutant human MEKK2 PB1 domain; percent response, % at 10 µM; AID 1530; actives 0.35% (n = 290,000); bead flow cytometry, Alexa488-MEK5 binding to MEKK2 mutant; in the data active means percent response above about 24%, passing the limit was not always enough
GSK3beta inhib: human GSK3beta kinase inhibition | P49841 | GST-GSK3beta kinase, ADP-Glo luminescence, 60 min; active compounds read low | activity score (negative = inhibition), % at 10 µM | actives 0.038% (n = 300,000);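 active means more than half of replicate wells score below -50%, meaning over 50% inhibition versus plate controls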;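 further: 0% = median DMSO wells and -100% = median GW8510 positive control wells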
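Assay system: GST-tagged human GSK3beta kinase, cell-free; Input: 1.6 ng GSK3beta; Medium: Tris/MgCl2 kinase buffer; Timing: 60 min enzyme reaction, room temperature; Signal: ADP-Glo luminescence quantifying ADP generated by kinase; Evaluation: score relative to plate controls; Benchmarks: DMSO neutral wells and GW8510 at 20 µM as positive.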
MEKK2wt confirm: raises or lowers MEK5 binding to wildtype human MEKK2, retest. shares compounds with MEKK3 PB1 HTS. bead flow cytometry, Alexa488-MEK5 binding to MEKK2 WT; actives lie on both sides. binding response (% of control), % at 10 µM. actives 2.4% (n = 5,900). AID 1892; in the data active means binding response below about 16% or above about 210%; inactive means in between
MEKK2mut confirm: signal of MEK5 binding to mutant human MEKK2, retest | shares compounds with MEKK3 PB1 HTS | AID 1893 | percent response, % at 10 µM | actives 2% (n = 5,900) | bead flow cytometry, Alexa488-MEK5 binding to MEKK2 mutant; in the data active means percent response mostly above about 71%, no sharp cut-off; inactive means mostly below about 38%;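 further: higher means compound restores mutant binding toward wildtype level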
MEKK3 confirm: MEKK3-MEK5 PB1 inhibition, single concentration confirmation; shares compounds with MEKK3 PB1 HTS; binding response (% of control), % at 10 µM; actives 1.8% (n = 5,900); bead flow cytometry, Alexa488-MEK5 binding to MEKK3; active compounds read low; AID 1894;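 active means binding response below 72% of control, or above a set upper limit, though filed actives all read lower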;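 further: 100% = DMSO only wells and 0% = binding blocked by excess unlabeled MEK5; lower values mean stronger disruption of MEK5 binding to MEKK3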
Starred values were filed as active, the others as inactive; nt = no result shown; [ ] = remark or other dose.

SMILES | GSK3 alpha inh | MEKK2wt PB1 HTS | STK33 inh | MEKK3 PB1 HTS | MEKK2 mut-MEK5 | GSK3beta inhib | MEKK2wt confirm | MEKK2mut confirm | MEKK3 confirm
CCOC(=O)c1c(S(=O)(=O)Nc2ccccn2)c(C)n(C)c1C | -2 | 100 | 0 | 103 | 0 | 0 | nt | nt | nt
N=c1c2c(-c3ccccc3)c(-c3ccccc3)n(Cc3ccco3)c2ncn1CCCN1CCOCC1 | 1 | 149* | 1 | 116 | 6 | -6 | 127 | 10 | 95
CCCC(=O)Nc1ccc(-c2nc3ncccc3o2)cc1 | -4 | 109 | 0 | 107 | 5 | -2 | nt | nt | nt
COc1cc(/C=C2\CCC/C(=C\c3ccc(O)c(OC)c3)C2=O)ccc1O | -4 | 105 | 2 | 104 | 3 | 0 | nt | nt | nt
CCN1C(=O)c2cccc3c(S(=O)(=O)Nc4ncccc4C)ccc1c23 | -2 | 85 | 1 | 82*[inhibitor] | -10 | -3 | 105 | 3 | 105
CC(=O)N1CCC(c2c[nH]c3ccccc23)CC1 | -6 | 99 | 0 | 102 | 5 | -1 | nt | nt | nt
CCN(CC)c1ccc(C(=O)NNC(=O)CCl)cc1 | -1 | 46*[inhibitor] | -1 | 42*[inhibitor] | -18 | 1 | 105 | 5 | 106
Cc1ccc(-n2c(C)cc(C(=O)COc3cccnc3[N+](=O)[O-])c2C)cc1 | nt | 110 | nt | 152* | 0 | 0 | 98 | -8 | 99
O=C(CSc1nnc(-c2ccccc2)o1)c1ccc2c(c1)OCCO2 | -2 | 85 | -1 | 80*[inhibitor] | -15 | 0 | 109 | 6 | 103
Cc1cc(=S)nc(-c2ccccn2)[nH]1 | 0 | 59*[inhibitor] | -4 | 57*[inhibitor] | -21 | 1 | 96 | -1 | 99
O=C(/C=C/c1ccccc1)NC(NC(=S)Nc1cccc(O)c1)C(Cl)(Cl)Cl (stereo not given) | 0 | 139* | 0 | 111 | 3 | 1 | 89 | -6 | 96
CCOc1ccc(C(=O)NCC(=O)OCC(=O)N2CCCC2)cc1 | -2 | 100 | -1 | 101 | -1 | 3 | nt | nt | nt
CNCC(=O)Nc1c(C)n[nH]c1C | -1 | 108 | -2 | 148* | 1 | 3 | 113 | 11 | 106
COc1ccc(C(=O)NCC(=O)OCC(=O)NCCC2=CCCCC2)cc1 | -2 | 96 | 0 | 100 | -3 | 1 | nt | nt | nt
Cc1ccc2c(CSc3nc4nc(C)cc(C)n4n3)cc(=O)oc2c1 | -2 | 97 | 0 | 94 | -9 | -4 | nt | nt | nt
Cc1ccc(NC(=S)NCC2CCCO2)c(OC(F)F)c1 (stereo not given) | 0 | 111 | -1 | 105 | 19 | -18 | nt | nt | nt
CC(NC(=S)NCCc1ccccc1)C(c1cccs1)N1CCN(Cc2ccccc2)CC1 (stereo not given) | -3 | 138* | -2 | 81 | 14 | 3 | 148 | 35 | 113
CCN(CC)CCC(c1ccc(N(C)C)cc1)c1c(O)cc(OC)cc1OC (stereo not given) | -1 | 138* | -1 | 118 | 4 | -7 | 92 | -8 | 98
CCOC(=O)c1ccc(NC(=S)N(CCCN2CCCC(C)C2)Cc2cccs2)cc1 (stereo not given) | 1 | 142* | 0 | 103 | 13 | 3 | 119 | 6 | 100
CCN(CC)S(=O)(=O)c1cccc(NC(=O)CC2CCCC2)c1 | 2 | 105 | -3 | 103 | 3 | 1 | nt | nt | nt
O=S(=O)(c1ccc(F)cc1)n1ccc(-c2cccc(OCc3c(F)cccc3Cl)c2)n1 | 1 | 2.0*[inhibitor] | 0 | 2.0*[inhibitor] | -17 | 0 | 95 | -8 | 97
COc1ccc(-c2[nH]ncc2CN2CCN(c3ccccn3)CC2)c(OC)c1 | -1 | 86 | -1 | 97 | -9 | 6 | nt | nt | nt
CC1(C)Cc2c(c(-c3ccco3)nc3sc4c(NCC5CCCO5)ncnc4c23)CO1 (stereo not given) | 5 | 102 | 2 | 143* | 0 | 4 | 104 | 8 | 102
Cc1oc2ccc(NS(=O)(=O)c3ccccc3)cc2c1C(=O)Nc1ccccc1 | -2 | 94 | -2 | 129* | -1 | -14 | 100 | 0 | 105
COc1ccc2c(c1)nc(CN1CCN(CCO)CC1)n2C | -1 | 128 | -1 | 110 | 32* | -1 | 105 | 1 | 102
SMILES | GSK3 alpha inh | MEKK2wt PB1 HTS | STK33 inh | MEKK3 PB1 HTS | MEKK2 mut-MEK5 | GSK3beta inhib | MEKK2wt confirm | MEKK2mut confirm | MEKK3 confirm
CC1(C)C(=O)C2(CCCCC2)C(=O)OC1c1ccc(O)cc1 (stereo not given) | -1 | 93 | -2 | 93 | -8 | -2 | nt | nt | nt
CC(=O)c1ccc(N(C(=O)Cn2nnc3ccccc32)C(C(=O)NCc2ccccc2)c2ccccn2)cc1 (stereo not given) | 1 | 107 | -1 | 117 | 4 | 2 | nt | nt | nt
Cc1nnc(-n2ncc(C#N)c2N)c2nn(-c3cccc(Cl)c3)c(C)c12 | -2 | 97 | -3 | 95 | 2 | 0 | nt | nt | nt
COc1ccc(CCNC(=O)CSc2nnc(-c3ccc(F)cc3)o2)cc1OC | 1 | 106 | -1 | 108 | 4 | 3 | nt | nt | nt
CCOc1cc(C(=O)NC(C)CCc2ccccc2)cc(OCC)c1OCC (stereo not given) | -4 | 114 | 0 | 106 | 7 | 4 | nt | nt | nt
Cc1ccc(C)c(NC(=O)C(=O)NCCc2c[nH]c3ccccc23)c1 | 2 | 35*[inhibitor] | 2 | 34*[inhibitor] | -16 | 2 | 102 | 2 | 107
CCc1cc2cc(C)cc(C)c2nc1Cl | 0 | 123 | nt | 138* | 5 | 0 | 95 | -28 | 98
CCC(=O)N1CCc2cc(Br)cc(S(=O)(=O)NCCN3CCCCC3CC)c21 (stereo not given) | 0 | 68 | -1 | 57*[inhibitor] | -10 | nt | 103 | 0 | 100
CCCCN1C(=O)/C(=C/C=C2\N(C)c3ccccc3C2(C)C)SC1=S | 1 | 130 | 1 | 67 | 156* | -4 | 36 | -58*[inhibitor] | 41*
C/C(CC(=O)NCc1ccco1)=N\NC(=O)CC#N | -1 | 104 | -2 | 101 | 1 | 1 | nt | nt | nt
COc1ccc(C(CCNCc2ccc(OC(C)C)cc2)c2ccccc2OC)cc1 (stereo not given) | -3 | 199* | 0 | 111 | 40* | 0 | 198 | 70* | 111
CCOC(=O)N1CCN(S(=O)(=O)c2ccc(C(=O)N(CCN(CC)CC)c3nc4ccc(C)cc4s3)cc2)CC1 | 1 | 130 | 0 | 107 | 20 | -25 | nt | nt | nt
Cc1ccc(C)c(-c2ccc(=O)n(Cc3cccc(Br)c3)n2)c1 | -6 | 106 | -1 | 110 | 11 | -4 | nt | nt | nt
CC/C(=C\C(=O)c1ccncc1)Nc1ccc(O)cc1 | 1 | 113 | -1 | 107 | 25* | 2 | 96 | -10 | 98
